Results reported in PubChem BioAssay.
Several values for one entry are separate records, joined by “and”; a condition that tells them apart may be missing. Identical values can stand only once. Activity calls are given as the source filed them.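 How the source made its calls, unless noted: active means viability at or below 10% of carrier control in both of two separate runs; inconclusive means viability at or below 10% in only one of the two runs; inactive means the rest.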

What was measured:
[1] = reducers of endogenous Her2 protein level, primary screen, SKBR3 breast tumor cells, AlphaScreen, ATP viability (AID 461;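 active means Her2 level under about 52% in both replicate screens, with viability over 70% of control, limit read from the data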;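 on Her2 level: lower value means less Her2 protein in the cells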;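 on viability: percent of carrier control wells set as 100% viability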); details: 18-24 h, measured here: SKBR3 viability, ATP luminescence, at 10 µM
[2] = biological target: Receptor tyrosine-protein kinase erbB-2 (Homo sapiens) (UniProt P04626); experiment: as above; details: 18-24 h, at 10 µM, stronger effect = lower value
[3] = SK-BR-3 cell growth inhibitors, pilot screen, 24 h, human (AID 572); details: SK-BR-3 viability, CellTiter-Glo luminescence, at 10 µM, stronger effect = lower value;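 further: compound exposure lasted between 18 and 24 h rather than exactly 24 h; 100% = carrier-treated control wells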
[4] = HUVEC growth inhibition – cell-based, human, primary screen (AID 575;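 active means viability at or below 30% in both replicate assays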;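 further: 100% = median of untreated cell wells with 0.1% DMSO on each plate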); details: HUVEC proliferation, CellTiter-Glo luminescence, 72 h; at 10 µM; stronger effect = lower value
How it was run: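 Material: primary human umbilical vein endothelial cells / Schedule: 72 h exposure, 37 °C, 5% CO2, 30 min RT equilibration / Signal: ATP-based CellTiter-Glo luminescent read / Read-out basis: percent of median DMSO-control luminescence / Control set: 32 DMSO-only cell-control wells (high), 32 MePR drug-control wells (low) per plate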

[5] = growth inhibitors of H69AR lung tumor, primary screen, human, duplicate replicates (AID 580;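 active means viability at or under a set limit in both replicates, limit being median viability minus 3 SD, cut at about 48% in these data, passing the limit was not always enough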;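 further: 100% = mean luminescence of untreated wells and 0% = no signal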); details: H69AR lung tumor cells viability, ATP luminescence, 72 h; at 10 µM; stronger effect = lower value
[6] = reversal of MRP1-mediated doxorubicin resistance, pilot screen, H69AR cells, doxorubicin co-treatment (AID 601;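 active means viability loss from added drug above about 55%, and viability with drug at most 40%, in both replicates, limit read from the data, passing the limit was not always enough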); details: CellTiter-Glo, 72 h, at 10 µM; for differential viability (reversal): stronger effect = higher value
[7] = H69AR cells + 2 uM doxorubicin, measured here: viability with 2 uM doxorubicin, stronger effect = lower value
[8] = H69AR cells, compound alone cytotoxicity

Sequence of Receptor tyrosine-protein kinase erbB-2 (Homo sapiens) (P04626 whole entry, looked up): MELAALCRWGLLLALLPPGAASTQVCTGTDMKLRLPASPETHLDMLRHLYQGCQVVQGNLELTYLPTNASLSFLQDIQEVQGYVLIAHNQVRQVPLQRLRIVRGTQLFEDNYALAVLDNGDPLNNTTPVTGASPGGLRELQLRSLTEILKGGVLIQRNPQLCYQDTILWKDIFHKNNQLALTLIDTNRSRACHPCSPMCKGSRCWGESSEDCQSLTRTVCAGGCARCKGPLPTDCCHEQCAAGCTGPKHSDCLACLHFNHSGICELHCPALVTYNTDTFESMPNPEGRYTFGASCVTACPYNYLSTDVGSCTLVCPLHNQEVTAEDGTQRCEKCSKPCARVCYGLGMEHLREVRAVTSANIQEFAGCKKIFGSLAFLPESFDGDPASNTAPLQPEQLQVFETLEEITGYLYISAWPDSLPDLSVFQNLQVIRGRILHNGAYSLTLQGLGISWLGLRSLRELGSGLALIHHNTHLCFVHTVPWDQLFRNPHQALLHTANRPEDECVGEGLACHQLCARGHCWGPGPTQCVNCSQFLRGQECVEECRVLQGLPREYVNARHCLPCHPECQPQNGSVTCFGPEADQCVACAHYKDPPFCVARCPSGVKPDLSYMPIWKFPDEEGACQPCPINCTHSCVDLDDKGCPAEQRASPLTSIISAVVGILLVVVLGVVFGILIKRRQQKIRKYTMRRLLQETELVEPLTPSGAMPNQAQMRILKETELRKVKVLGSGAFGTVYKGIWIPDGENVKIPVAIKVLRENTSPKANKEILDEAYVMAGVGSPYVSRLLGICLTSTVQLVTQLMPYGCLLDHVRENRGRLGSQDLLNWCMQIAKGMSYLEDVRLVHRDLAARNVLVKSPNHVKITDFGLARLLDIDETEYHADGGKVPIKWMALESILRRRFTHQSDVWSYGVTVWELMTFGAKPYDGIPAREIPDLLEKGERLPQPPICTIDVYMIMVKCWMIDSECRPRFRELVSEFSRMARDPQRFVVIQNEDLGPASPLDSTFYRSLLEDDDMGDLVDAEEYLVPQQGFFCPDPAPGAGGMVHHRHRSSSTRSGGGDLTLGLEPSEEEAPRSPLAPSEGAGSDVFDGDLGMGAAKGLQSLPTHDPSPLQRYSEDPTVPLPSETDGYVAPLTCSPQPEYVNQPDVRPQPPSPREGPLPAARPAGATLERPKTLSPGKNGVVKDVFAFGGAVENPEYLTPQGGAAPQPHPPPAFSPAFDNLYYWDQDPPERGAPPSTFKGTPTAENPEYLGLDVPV

Structure (SMILES)	viability [1]	Her2 level [2]	viability [3]	viability [4]	viability [5]	differential viability (reversal) ([6]; H69AR cells + 2 uM doxorubicin)	viability [6, 7]	viability [6, 8]
CC1Cc2ccccc2N1NC(=O)c1ccc(Cl)c(S(N)(=O)=O)c1 (stereo unspecified)	93.5%	105% (inactive)	93.5% (inactive)	102% (inactive)	91.4% (inactive)	1.41% (inactive)	90%	91.4%
CCCn1c(=O)[nH]c(=O)c2[nH]cnc21	104%	92% (inactive)	104% (inactive)	98.1% (inactive)	100% (inactive)	3.64% (inactive)	96.7%	100%
C[C@H]1C[C@H]2[C@@H]3CCC4=CC(=O)C=C[C@]4(C)[C@@]3(Cl)[C@@H](O)C[C@]2(C)[C@@]1(O)C(=O)CO	110%	112% (inactive)	110% (inactive)	91.4% (inactive)	97.5% (inactive)	-5.3% (inactive)	103%	97.5%
C[C@]12CC[C@@H]3c4ccc(O[C@@H]5O[C@H](C(=O)O)[C@@H](O)[C@H](O)[C@H]5O)cc4CC[C@H]3[C@@H]1C[C@@H](O)[C@@H]2O	102%	92.5% (inactive)	102% (inactive)	89.5% (inactive)	102% (inactive)	17.1% (inactive)	84.8%	102%
C[C@]12CC[C@H]3[C@@H](CCC4=CC(=O)CC[C@@]43C)[C@@H]1CC[C@@H]2C(=O)CO	106%	90.5% (inactive)	106% (inactive)	56.6% (inactive)	78.6% (inactive)	-16.3% (inactive)	94.9%	78.6%
COc1ccc(C2CNC(=O)C2)cc1OC1CCCC1 (stereo unspecified)	115%	121% (inactive)	115% (inactive)	114% (inactive)	109% (inactive)	18.8% (inactive)	90.6%	109%
CCN(CC)CC#CCOC(=O)C(O)(c1ccccc1)C1CCCCC1 (stereo unspecified)	82%	99% (inactive)	82% (inactive)	79.6% (inactive)	71.7% (inactive)	-0.33% (inactive)	72.1%	71.7%
O=C(O)c1cccnc1Nc1cccc(C(F)(F)F)c1	100%	98.5% (inactive)	100% (inactive)	86.4% (inactive)	108% (inactive)	13.5% (inactive)	94.5%	108%
Nc1nnc(-c2cccc(Cl)c2Cl)c(N)n1	109%	124% (inactive)	109% (inactive)	103% (inactive)	97.1% (inactive)	3.66% (inactive)	93.4%	97.1%
CCOC(=O)CCC(=O)O[C@H]1[C@H](O[C@@H]2[C@@H](C)[C@H](O[C@H]3C[C@@](C)(OC)[C@@H](O)[C@H](C)O3)[C@@H](C)C(=O)O[C@H](CC)[C@@](C)(O)[C@H](O)[C@@H](C)C(=O)[C@H](C)C[C@@]2(C)O)O[C@H](C)C[C@@H]1N(C)C	97%	98% (inactive)	97% (inactive)	79.6% (inactive)	89.8% (inactive)	-0.63% (inactive)	90.4%	89.8%
Cc1ccc(C)c(OCCCC(C)(C)C(=O)O)c1	130%	104% (inactive)	130% (inactive)	100% (inactive)	109% (inactive)	17.2% (inactive)	91.5%	109%
CC(=O)Oc1cc(C(C)C)c(OCCN(C)C)cc1C	96.5%	118% (inactive)	96.5% (inactive)	105% (inactive)	99% (inactive)	1.28% (inactive)	97.8%	99%
c1ccc(CN(CC2=NCCN2)c2ccccc2)cc1	91.5% and 100%	114% (inactive) and 91.5% (inactive)	91.5% (inactive) and 100% (inactive)	94.1% (inactive) and 87.9% (inactive)	93.2% (inactive) and 96.6% (inactive)	6.63% (inactive) and -1.34% (inactive)	86.6% and 97.9%	93.2% and 96.6%
Nc1ccc2cn[nH]c2c1	100%	128% (inactive)	100% (inactive)	82.2% (inactive)	93.1% (inactive)	-18.1% (inactive)	111%	93.1%
Cc1ncc([N+](=O)[O-])n1CC(O)CCl (stereo unspecified)	99.5%	106% (inactive)	99.5% (inactive)	108% (inactive)	104% (inactive)	0.25% (inactive)	104%	104%
Cc1cn([C@H]2C[C@H](N=[N+]=[N-])[C@@H](CO)O2)c(=O)[nH]c1=O	91.5%	90% (inactive)	91.5% (inactive)	104% (inactive)	96.5% (inactive)	4.1% (inactive)	92.4%	96.5%

Structure (SMILES)	viability [1]	Her2 level [2]	viability [3]	viability [4]	viability [5]	differential viability (reversal) ([6]; H69AR cells + 2 uM doxorubicin)	viability [6, 7]	viability [6, 8]
CO[C@@]1(NC(=O)CSCC#N)C(=O)N2C(C(=O)O)=C(CSc3nnnn3C)CS[C@@H]21	110%	136% (inactive)	110% (inactive)	97% (inactive)	95% (inactive)	-5.77% (inactive)	101%	95%
C[C@]12CCC(=O)C=C1CC[C@@H]1[C@@H]2CC[C@@]2(C)[C@H]1CC[C@]2(O)C(=O)CO	99%	142% (inactive)	99% (inactive)	97.7% (inactive)	92.8% (inactive)	-6.52% (inactive)	99.4%	92.8%
CC(=O)OCC(=O)[C@@]1(O)CC[C@H]2[C@@H]3CCC4=CC(=O)C=C[C@]4(C)[C@@]3(Cl)[C@@H](Cl)C[C@@]21C	114%	116% (inactive)	114% (inactive)	98.5% (inactive)	97.4% (inactive)	-13% (inactive)	110%	97.4%
CCCC(=O)Nc1ncnc2c1ncn2[C@@H]1O[C@@H]2COP(=O)(O)O[C@H]2[C@H]1OC(=O)CCC	102%	104% (inactive)	102% (inactive)	109% (inactive)	104% (inactive)	13.3% (inactive)	90.8%	104%
CC(=O)OCC(=O)[C@@]12OC3(CCCC3)O[C@@H]1C[C@H]1[C@@H]3CCC4=CC(=O)C=C[C@]4(C)[C@@]3(F)[C@@H](O)C[C@@]12C	132%	91.5% (inactive)	132% (inactive)	86.6% (inactive)	83.1% (inactive)	2.75% (inactive)	80.3%	83.1%
CC[N+](C)(C)c1cccc(O)c1	97.5%	94.5% (inactive)	97.5% (inactive)	81.1% (inactive)	95% (inactive)	9.69% (inactive)	85.3%	95%
N[C@@H](Cc1cc(I)c(Oc2ccc(O)c(I)c2)c(I)c1)C(=O)O	100%	87% (inactive)	100% (inactive)	86.9% (inactive)	97.6% (inactive)	6.87% (inactive)	90.8%	97.6%
NC(Cc1ccc(Oc2ccc(O)cc2)cc1)C(=O)O (stereo unspecified)	92.5%	97% (inactive)	92.5% (inactive)	107% (inactive)	80.8% (inactive)	7.61% (inactive)	73.1%	80.8%
COc1cc2nc(N3CCN(C(=O)C4CCCO4)CC3)nc(N)c2cc1OC (stereo unspecified)	100%	99% (inactive)	100% (inactive)	98.5% (inactive)	91.6% (inactive)	-0.44% (inactive)	92%	91.6%
CC(COc1ccccc1)NC(C)C(O)c1ccc(O)cc1 (stereo unspecified)	97%	105% (inactive)	97% (inactive)	88.5% (inactive)	88.6% (inactive)	-17.2% (inactive)	106%	88.6%
CN1CCN(CC(=O)N2c3ccccc3C(=O)Nc3cccnc32)CC1	122%	98.5% (inactive)	122% (inactive)	98.8% (inactive)	96.1% (inactive)	6.04% (inactive)	90%	96.1%
CN(C)CCOc1ccccc1Cc1ccccc1	88.5%	95.5% (inactive)	88.5% (inactive)	107% (inactive)	100% (inactive)	11% (inactive)	89.5%	100%
c1ccc2c(CC3=NCCN3)cccc2c1	101%	99.5% (inactive)	101% (inactive)	91.7% (inactive)	93.8% (inactive)	14.9% (inactive)	78.9%	93.8%
CN(C(=O)C(Cl)Cl)c1ccc(OC(=O)c2ccco2)cc1	130%	88% (inactive)	130% (inactive)	86.3% (inactive)	96.6% (inactive)	5.13% (inactive)	91.5%	96.6%
NC(N)=NS(=O)(=O)c1ccc(N)cc1	100%	105% (inactive)	100% (inactive)	89.2% (inactive)	98.8% (inactive)	-2.93% (inactive)	102%	98.8%
CN(C)CCOC(c1ccccc1)c1ccccc1 (tested in a mixture with another compound)	93.5%	106% (inactive)	93.5% (inactive)	98.9% (inactive)	103% (inactive)	19.3% (inactive)	83.7%	103%
